{
  "source": "ChEMBL document CHEMBL4270599",
  "about": "“Synthesis of a 3'-C-ethynyl-β-d-ribofuranose purine nucleoside library: Discovery of C7-deazapurine analogs as potent antiproliferative nucleosides” (Eur J Med Chem, 2018)",
  "key": {"L1210": {"test_system": "L1210", "experiment": "Antiproliferative activity against mouse L1210 cells after 48 hrs by Coulter counter method", "type": "functional, cell-based", "conditions": "L1210, 48 h", "outline": "(§1)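 Cell count assay in 96-well microtiter plates; (5–7.5) × 10⁴ tumor cells per well plus test compound. Cells proliferated at 37 °C in humidified CO₂-controlled atmosphere, 48 h for murine leukemia L1210, 72 h for human lymphocytic CEM and cervix carcinoma HeLa. Counted by Coulter counter; IC₅₀ is the concentration that inhibits proliferation by 50%.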"}, "HeLa": {"test_system": "HeLa", "experiment": "Antiproliferative activity against human HeLa cells after 72 hrs by Coulter counter method", "type": "functional, cell-based", "outline": "as §1"}, "CCRF-CEM": {"test_system": "CCRF-CEM", "experiment": "Antiproliferative activity against human CEM cells after 72 hrs by Coulter counter method", "type": "functional, cell-based", "outline": "as §1"}, "[1]": {"experiment": "Cytotoxicity against HELF cells assessed as alteration of cell morphology by microscopic analysis", "type": "cell-based", "conditions": "human", "outline": "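Uninfected Hel fibroblast cultures exposed to compound alongside antiviral assays. Minimal cytotoxic concentration (MCC) is the concentration giving microscopically visible alteration of normal cell morphology.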"}, "Human betaherpesvirus 5 [2]": {"test_system": "Human betaherpesvirus 5", "experiment": "Antiviral activity against Human cytomegalovirus AD169 strain infected in HELF cells assessed as inhibition of virus-induced cytopathogenicity", "type": "functional, organism-based", "conditions": "Human betaherpesvirus 5, AD169, HELF", "outline": "(§2)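 Confluent human embryonic lung fibroblasts in 96-well plates inoculated with 100 CCID₅₀ HCMV. Residual virus removed after 1–2 h, then cultures incubated with varying compound concentrations. Cytopathicity scored once complete in untreated infected controls. EC₅₀ is the concentration reducing virus-induced cytopathicity by 50%.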"}, "Human alphaherpesvirus 3 [3]": {"test_system": "Human alphaherpesvirus 3", "experiment": "Antiviral activity against thymidine kinase-deficient Varicella Zoster virus Oka strain infected in HELF cells assessed as inhibition of virus-induced plaque formation", "type": "functional, organism-based", "conditions": "Human alphaherpesvirus 3, strain Oka vaccine", "outline": "(§3)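 Confluent human embryonic lung fibroblast monolayers in 96-well plates were infected with 100 CCID50 of virus or, for VZV, 20 PFU, in the presence of varying compound concentrations. For HCMV/VZV-type assays, residual virus was removed after 1–2 h before compound addition. Cytopathicity or plaque formation was scored once complete in untreated infected controls. Highest concentration tested was 100 μM.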"}, "Human betaherpesvirus 5 [4]": {"test_system": "Human betaherpesvirus 5", "experiment": "Antiviral activity against Human cytomegalovirus Davis strain infected in HELF cells assessed as inhibition of virus-induced cytopathogenicity", "type": "functional, organism-based", "conditions": "Human betaherpesvirus 5, Davis", "outline": "as §2"}, "Human alphaherpesvirus 3 [5]": {"test_system": "Human alphaherpesvirus 3", "experiment": "Antiviral activity against thymidine kinase-deficient Varicella Zoster virus 07-1 strain infected in HELF cells assessed as inhibition of virus-induced plaque formation", "type": "functional, organism-based", "conditions": "Human alphaherpesvirus 3, 07-1, HELF", "outline": "as §3"}, "Human alphaherpesvirus 1 [6]": {"test_system": "Human alphaherpesvirus 1", "experiment": "Antiviral activity against Human herpesvirus 1 KOS strain infected in HELF cells assessed as inhibition of virus-induced cytopathogenicity", "type": "functional, organism-based", "conditions": "Human alphaherpesvirus 1, KOS", "outline": "as §3"}, "[7]": {"experiment": "Cytotoxicity against HELF cells after by Coulter counter method", "type": "cell-based", "conditions": "human", "outline": "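Hel fibroblast proliferation measured by Coulter Counter cell count in presence of compound. CC₅₀ is the concentration (μM) reducing cell proliferation by 50%.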"}, "Human alphaherpesvirus 1 [8]": {"test_system": "Human alphaherpesvirus 1", "experiment": "Antiviral activity against thymidine kinase-deficient acyclovir-resistant Human herpesvirus 1 KOS strain infected in HELF cells assessed as inhibition of virus-induced cytopathogenicity", "type": "functional, organism-based", "conditions": "Human alphaherpesvirus 1, KOS", "outline": "as §3"}, "Human alphaherpesvirus 2": {"test_system": "Human alphaherpesvirus 2", "experiment": "Antiviral activity against Human herpesvirus 2 G strain infected in HELF cells assessed as inhibition of virus-induced cytopathogenicity", "type": "functional, organism-based", "conditions": "Human alphaherpesvirus 2, strain G", "outline": "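Confluent Hel fibroblast cultures in 96-well plates inoculated with 100 CCID₅₀ virus in presence of varying compound concentrations. Cytopathicity recorded once complete in untreated virus-infected controls. EC₅₀ is the concentration reducing virus-induced cytopathogenicity by 50%; compounds tested up to 100 μM.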"}},
  "note": "pEC50, pIC50: −log10 of the molar value.",
  "data": [
    {"compound": "C#Cc1cn([C@@H]2O[C@H](CO)[C@](O)(C#C)[C@H]2O)c2ncnc(N)c12", "values": [
      {"measurement": "pIC50", "setting": "L1210", "result": 3.80},
      {"measurement": "pIC50", "setting": "HeLa", "result": 3.94},
      {"measurement": "pIC50", "setting": "CCRF-CEM", "result": 4.20}
    ]},
    {"compound": "C#C[C@@]1(O)[C@@H](CO)O[C@@H](n2cc(Cl)c3c(N)ccnc32)[C@@H]1O", "values": [
      {"measurement": "MCC", "setting": "[1]", "result": "≥ 100", "unit": "µM"},
      {"measurement": "pEC50", "setting": "Human betaherpesvirus 5 [2]", "result": "< 4.00"},
      {"measurement": "pEC50", "setting": "Human alphaherpesvirus 3 [3]", "result": "< 4.00"},
      {"measurement": "pEC50", "setting": "Human betaherpesvirus 5 [4]", "result": 4.70},
      {"measurement": "pIC50", "setting": "L1210", "result": 6.01},
      {"measurement": "pIC50", "setting": "HeLa", "result": 5.77},
      {"measurement": "pEC50", "setting": "Human alphaherpesvirus 3 [5]", "result": 4.76},
      {"measurement": "pIC50", "setting": "CCRF-CEM", "result": 5.27}
    ]},
    {"compound": "C#C[C@@]1(O)[C@@H](CO)O[C@@H](n2cc(Br)c3c(Cl)ccnc32)[C@@H]1O", "values": [
      {"measurement": "MCC", "setting": "[1]", "result": "≥ 100", "unit": "µM"},
      {"measurement": "pEC50", "setting": "Human betaherpesvirus 5 [2]", "result": 6.44},
      {"measurement": "pEC50", "setting": "Human alphaherpesvirus 1 [6]", "result": 5.18},
      {"measurement": "pEC50", "setting": "Human alphaherpesvirus 3 [3]", "result": 5.56},
      {"measurement": "pEC50", "setting": "Human betaherpesvirus 5 [4]", "result": 6.46},
      {"measurement": "CC50", "setting": "[7]", "result": 0.35, "unit": "µM"},
      {"measurement": "pIC50", "setting": "L1210", "result": 4.52},
      {"measurement": "pIC50", "setting": "HeLa", "result": 6.05},
      {"measurement": "pEC50", "setting": "Human alphaherpesvirus 3 [5]", "result": 5.64},
      {"measurement": "pEC50", "setting": "Human alphaherpesvirus 1 [8]", "result": 5.23},
      {"measurement": "pIC50", "setting": "CCRF-CEM", "result": 6.25},
      {"measurement": "pEC50", "setting": "Human alphaherpesvirus 2", "result": "< 4.00"}
    ]},
    {"compound": "C#C[C@@]1(O)[C@@H](CO)O[C@@H](n2cnc3c(-c4ccccc4)ncnc32)[C@@H]1O", "values": [
      {"measurement": "pIC50", "setting": "L1210", "result": "< 3.60"},
      {"measurement": "pIC50", "setting": "HeLa", "result": "< 3.60"},
      {"measurement": "pIC50", "setting": "CCRF-CEM", "result": "< 3.60"}
    ]},
    {"compound": "C#C[C@@]1(O)[C@@H](CO)O[C@@H](n2cc(I)c3c(N)ccnc32)[C@@H]1O", "values": [
      {"measurement": "pIC50", "setting": "L1210", "result": 7.36},
      {"measurement": "pIC50", "setting": "HeLa", "result": 6.74},
      {"measurement": "pIC50", "setting": "CCRF-CEM", "result": 6.51}
    ]},
    {"compound": "C#C[C@@]1(O)[C@@H](CO)O[C@@H](n2ccc3c(Cl)ccnc32)[C@@H]1O", "values": [
      {"measurement": "MCC", "setting": "[1]", "result": "20 to 100", "unit": "µM"},
      {"measurement": "pEC50", "setting": "Human betaherpesvirus 5 [2]", "result": "< 4.00"},
      {"measurement": "pEC50", "setting": "Human alphaherpesvirus 1 [6]", "result": "< 4.00"},
      {"measurement": "pEC50", "setting": "Human alphaherpesvirus 3 [3]", "result": "< 4.00"},
      {"measurement": "pEC50", "setting": "Human betaherpesvirus 5 [4]", "result": "< 4.00"},
      {"measurement": "pIC50", "setting": "L1210", "result": 3.71},
      {"measurement": "pIC50", "setting": "HeLa", "result": 3.87},
      {"measurement": "pEC50", "setting": "Human alphaherpesvirus 3 [5]", "result": "< 4.00"},
      {"measurement": "pEC50", "setting": "Human alphaherpesvirus 1 [8]", "result": "< 4.00"},
      {"measurement": "pIC50", "setting": "CCRF-CEM", "result": 4.07},
      {"measurement": "pEC50", "setting": "Human alphaherpesvirus 2", "result": "< 4.00"}
    ]},
    {"compound": "C#C[C@@]1(O)[C@@H](CO)O[C@@H](n2cnc3c(-c4ccc(F)cc4)ncnc32)[C@@H]1O", "values": [
      {"measurement": "pIC50", "setting": "L1210", "result": "< 3.60"},
      {"measurement": "pIC50", "setting": "HeLa", "result": 3.66},
      {"measurement": "pIC50", "setting": "CCRF-CEM", "result": 3.65}
    ]},
    {"compound": "Nc1ccn(C[C@@H](CO)OCP(=O)(O)O)c(=O)n1", "note": "[CIDOFOVIR]", "values": [
      {"measurement": "MCC", "setting": "[1]", "result": "250 to 300", "unit": "µM"},
      {"measurement": "pEC50", "setting": "Human betaherpesvirus 5 [2]", "result": 5.80},
      {"measurement": "pEC50", "setting": "Human alphaherpesvirus 1 [6]", "result": 5.82},
      {"measurement": "pEC50", "setting": "Human betaherpesvirus 5 [4]", "result": 5.84},
      {"measurement": "pEC50", "setting": "Human alphaherpesvirus 2", "result": 5.92}
    ]},
    {"compound": "C#C[C@@]1(O)[C@@H](CO)O[C@@H](n2cnc3c(N)ncnc32)[C@@H]1O", "values": [
      {"measurement": "MCC", "setting": "[1]", "result": 20, "unit": "µM"},
      {"measurement": "pEC50", "setting": "Human betaherpesvirus 5 [2]", "result": "≤ 5.40"},
      {"measurement": "pEC50", "setting": "Human alphaherpesvirus 1 [6]", "result": "< 5.40"},
      {"measurement": "pEC50", "setting": "Human alphaherpesvirus 3 [3]", "result": 5.74},
      {"measurement": "pEC50", "setting": "Human betaherpesvirus 5 [4]", "result": "≤ 5.40"},
      {"measurement": "CC50", "setting": "[7]; HELF cells", "result": "0.7 to 0.73", "unit": "µM"},
      {"measurement": "pEC50", "setting": "Human alphaherpesvirus 3 [5]", "result": 5.79},
      {"measurement": "pEC50", "setting": "Human alphaherpesvirus 1 [8]", "result": "< 5.40"},
      {"measurement": "pEC50", "setting": "Human alphaherpesvirus 2", "result": "< 5.40"}
    ]},
    {"compound": "C#C[C@@]1(O)[C@@H](CO)O[C@@H](n2cc(Cl)c3c(Cl)ccnc32)[C@@H]1O", "values": [
      {"measurement": "MCC", "setting": "[1]", "result": "20 to 100", "unit": "µM"},
      {"measurement": "pEC50", "setting": "Human betaherpesvirus 5 [2]", "result": 6.29},
      {"measurement": "pEC50", "setting": "Human alphaherpesvirus 1 [6]", "result": 4.79},
      {"measurement": "pEC50", "setting": "Human alphaherpesvirus 3 [3]", "result": 4.78},
      {"measurement": "pEC50", "setting": "Human betaherpesvirus 5 [4]", "result": 6.28},
      {"measurement": "CC50", "setting": "[7]", "result": 5.25, "unit": "µM"},
      {"measurement": "pIC50", "setting": "L1210", "result": 4.12},
      {"measurement": "pIC50", "setting": "HeLa", "result": 5.20},
      {"measurement": "pEC50", "setting": "Human alphaherpesvirus 3 [5]", "result": 5.51},
      {"measurement": "pEC50", "setting": "Human alphaherpesvirus 1 [8]", "result": 4.98},
      {"measurement": "pIC50", "setting": "CCRF-CEM", "result": 5.89},
      {"measurement": "pEC50", "setting": "Human alphaherpesvirus 2", "result": "< 4.00"}
    ]}
  ]
}
